The record followed here is ChEMBL document CHEMBL1921780, “Novel 3-nitro-1H-1,2,4-triazole-based aliphatic and aromatic amines as anti-chagasic agents” (J Med Chem, 2011).

Structures are written as SMILES. A value given as a limit tells only on which side of the number the result lay.

What is called IC50 is the concentration at which inhibition is half-maximal. Low values mean greater potency, high ones weaker potency.

Data set [1] is described as follows: Selectivity index, ratio of IC50 for rat L6 cells to IC50 for Trypanosoma brucei rhodesiense STIB 900. To be noted: L6 cells versus Trypanosoma brucei rhodesiense STIB 900, read-out: Ratio IC50. In kind it is toxicity, cell-based. In outline: (§1)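 Selectivity index is the L6 myoblast IC50 divided by the IC50 for each parasite. L. donovani was tested as axenic amastigotes. Both IC50s came from 96-well dose-response screens fitted by linear regression of sigmoidal curves.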

The subject of the next data set is L6. Put plainly: Cytotoxicity against rat L6 cells after 72 hrs by alamar blue assay. In kind it is cell-based. To be noted: L6, 72 h. In outline: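 Run in 96-well plates with a compound dose series. T. cruzi was tested as amastigotes inside infected L6 rat skeletal myoblasts. Uninfected L6 cells were used for cytotoxicity. IC50 was obtained by linear regression from sigmoidal dose–inhibition curves.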

The test system of a further data set is Trypanosoma cruzi. Put plainly: Antitrypanosomal activity against amastigotes of Trypanosoma cruzi Tulahuen C4 infected in rat L6 cells after 72 hrs by alamar blue assay. As to conditions: Tulahuen C4, L6, 72 h. (In general: Resazurin is reduced to fluorescent resorufin, in cell work by metabolically active cells.)
Data set [2] in a line: Selectivity index, ratio of IC50 for rat L6 cells to IC50 for Trypanosoma cruzi Tulahuen C4. In kind it is toxicity, cell-based. As to conditions: L6 cells versus Trypanosoma cruzi Tulahuen C4, read-out: Ratio IC50. In outline: as §1
The subject of data set [3] is Trypanosoma brucei rhodesiense. Put plainly: Antitrypanosomal activity against blood stream form of Trypanosoma brucei rhodesiense STIB 900 […] after 72 hrs by alamar blue assay. To be noted: STIB 900, 72 h. In kind it is functional, organism-based.
The test system of another data set is Leishmania donovani. The data set can be described thus: Antileishmanial activity against Leishmania donovani MHOM-ET-67/L82 axenic amastigotes after 72 hrs by alamar blue assay. As to conditions: MHOM-ET-67/L82, 72 h.
A short description of data set [4]: Selectivity index, ratio of IC50 for rat L6 cells to IC50 for Leishmania donovani MHOM-ET-67/L82. In kind it is toxicity, cell-based. As to conditions: L6 cells versus Leishmania donovani MHOM-ET-67/L82, read-out: Ratio IC50. In outline:
as §1

On to `O=[N+]([O-])c1nccn1CCCCNc1c2ccccc2nc2ccccc12`, for which the values for the selectivity ratio in data set [1] and in data set [2] were 3 and 2, respectively. In addition, the IC50 turned out to be 1.68 µM in the data set with L6, 0.926 µM in the data set on Trypanosoma cruzi, 0.601 µM in data set [3] and 14.8 µM in the data set with Leishmania donovani.

On to `O=[N+]([O-])c1nccn1CCCN(Cc1ccc(C(F)(F)F)cc1)Cc1ccc(C(F)(F)F)cc1`, for which the selectivity ratio in data set [1] is greater than 7; in data set [4], greater than 27; in data set [2] it was greater than 46. For the same compound, the IC50 is greater than 172 µM in the data set on L6, 3.77 µM in the data set on Trypanosoma cruzi, 23 µM in data set [3] and 6.49 µM with Leishmania donovani.

Consider `O=[N+]([O-])c1nccn1CCCNCc1ccc2cc(Br)ccc2n1`, for which the values for the selectivity ratio in data set [1], in data set [4] and in data set [2] were 16, 2 and 23, respectively. Further, the IC50 is 137 µM with L6, 6.05 µM with Trypanosoma cruzi, 8.56 µM in data set [3] and 80.3 µM in the data set on Leishmania donovani.

As to `O=[N+]([O-])c1nccn1CCNc1c2ccccc2nc2ccccc12`, the IC50 is 0.308 µM with L6, 0.996 µM with Trypanosoma cruzi, 0.996 µM in data set [3] and 9.09 µM with Leishmania donovani.

For the compound `Cc1cc(NCCCCn2ccnc2[N+](=O)[O-])nc(N)n1`, the selectivity ratio is greater than 23 in data set [1], greater than 3 in data set [4] and greater than 7 in data set [2]. The IC50 in the data set on L6 was greater than 275 µM; in the data set on Trypanosoma cruzi, 41.8 µM; in data set [3], 11.8 µM; with Leishmania donovani it was 98.1 µM.

Take `O=C1C(Cl)=C(NCCCn2cnc([N+](=O)[O-])n2)C(=O)c2ccccc21`: the selectivity ratio in data set [1] was found to be 8; in data set [4], 1. The IC50 stood at 7.16 µM in the data set on L6, 15.6 µM in the data set with Trypanosoma cruzi, 0.882 µM in data set [3] and 6.53 µM in the data set with Leishmania donovani.

On to `Clc1ccc2c(NCCCCn3cncn3)ccnc2c1`, for which the selectivity ratio is greater than 14 in data set [1] and greater than 3 in data set [2]. Besides, the IC50 with L6 is greater than 298 µM; in the data set on Trypanosoma cruzi, 92.1 µM; in data set [3] it was 21.8 µM; with Leishmania donovani, greater than 298 µM.

Regarding `Cc1nc(C(F)(F)F)nc(NCCCn2ccnc2[N+](=O)[O-])c1C`, the selectivity ratio was greater than 16 in data set [1], greater than 12 in data set [4] and greater than 55 in data set [2]. Also, the IC50 in the data set on L6 is greater than 236 µM; in the data set on Trypanosoma cruzi, 4.28 µM; in data set [3] it was 15.2 µM; with Leishmania donovani, 20.1 µM.

Turning to `Cc1cc(NCCCn2cnc([N+](=O)[O-])n2)nc(N)n1`, the selectivity ratio is greater than 131 in data set [1] and greater than 8 in data set [2]. The IC50 with L6 is greater than 286 µM; with Trypanosoma cruzi, 33.7 µM; in data set [3], 2.19 µM; with Leishmania donovani, greater than 95.4 µM.

`COc1cc2nc(Cl)nc(NCCCCn3ccnc3[N+](=O)[O-])c2cc1OC`: the selectivity ratio was 7 in data set [1], 5 in data set [4] and 17 in data set [2]. In addition, the IC50 with L6 was 16.5 µM; with Trypanosoma cruzi, 0.968 µM; in data set [3], 2.26 µM; in the data set with Leishmania donovani it was 3.63 µM.

`O=[N+]([O-])c1nccn1CCCCNc1ccnc2cc(Cl)ccc12`: the selectivity ratio turned out to be 36 in data set [1], 2 in data set [4] and 19 in data set [2]. Moreover, the IC50 is 66.8 µM in the data set on L6, 3.51 µM with Trypanosoma cruzi, 1.87 µM in data set [3] and 39.1 µM with Leishmania donovani.

`O=[N+]([O-])c1nccn1CCCN(Cc1cccc(C(F)(F)F)c1)Cc1cccc(C(F)(F)F)c1`: the selectivity ratio in data set [1] is 4; in data set [4], 19; in data set [2], 10. Besides, the IC50 with L6 stood at 79.6 µM; in the data set with Trypanosoma cruzi, 8.02 µM; in data set [3] it was 21.6 µM; in the data set on Leishmania donovani, 4.27 µM.

Consider `O=[N+]([O-])c1ncn(CCCN(Cc2cc(C(F)(F)F)cc(C(F)(F)F)c2)Cc2cc(C(F)(F)F)cc(C(F)(F)F)c2)n1`, for which the selectivity ratio is 10 in data set [1], 16 in data set [4] and 40 in data set [2]. Also, the IC50 in the data set on L6 amounted to 78.8 µM; in the data set with Trypanosoma cruzi, 1.96 µM; in data set [3], 8.17 µM; in the data set with Leishmania donovani, 4.87 µM.

As to `FC(F)(F)c1cc(CNCCCCn2cncn2)cc(C(F)(F)F)c1`, the selectivity ratio was greater than 7 in data set [1], greater than 1 in data set [4] and greater than 2 in data set [2]. The IC50 in the data set with L6 is greater than 224 µM; in the data set on Trypanosoma cruzi it was 123 µM; in data set [3], 32.3 µM; with Leishmania donovani, 172 µM.

For `Cc1cc(NCCCn2ccnc2[N+](=O)[O-])nc(N)n1`, the selectivity ratio is greater than 28 in data set [1] and greater than 41 in data set [2]. For the same compound, the IC50 with L6 is greater than 287 µM; in the data set with Trypanosoma cruzi, 7.08 µM; in data set [3], 10.3 µM; in the data set with Leishmania donovani it was greater than 95.7 µM.

As to `O=[N+]([O-])c1nccn1CCCN1CCN(Cc2ccc(C(F)(F)F)cc2)CC1`, the selectivity ratio in data set [1] is greater than 13; in data set [2], greater than 9. In addition, the IC50 is greater than 191 µM with L6, 20.7 µM in the data set with Trypanosoma cruzi, 15.3 µM in data set [3] and greater than 191 µM in the data set with Leishmania donovani.

`Cc1nc(NCCCn2ccnc2[N+](=O)[O-])c2ccccc2n1`: the results for the selectivity ratio in data set [1] and in data set [2] were 9 and 15, respectively. For the same compound, the IC50 was determined as 31.6 µM in the data set on L6, 2.1 µM in the data set with Trypanosoma cruzi, 3.46 µM in data set [3] and 68.3 µM in the data set with Leishmania donovani.

Regarding `O=[N+]([O-])c1nccn1CCCCNc1nc(-c2ccccc2)nc(Cl)c1-c1ccccc1`, the selectivity ratio in data set [1], in data set [4] and in data set [2] was 1 each time. Further, the IC50 in the data set on L6 is 11.7 µM; in the data set with Trypanosoma cruzi, 9.67 µM; in data set [3], 15.5 µM; with Leishmania donovani it was 12.4 µM.

As to `O=[N+]([O-])c1nccn1CCCNCc1cc(C(F)(F)F)cc(C(F)(F)F)c1`, the selectivity ratio was 10 in data set [1], less than 2 in data set [4] and 6 in data set [2]. Also, the IC50 in the data set with L6 is 140 µM; in the data set on Trypanosoma cruzi it was 24.5 µM; in data set [3] it was 13.8 µM; in the data set with Leishmania donovani, greater than 69.4 µM.

`O=C1C(Cl)=C(NCCCn2ccnc2[N+](=O)[O-])C(=O)c2ccccc21`: the values for the selectivity ratio in data set [1] and in data set [4] were 6 and 8, respectively. Besides, the concentration for half-maximal inhibition (IC50) turned out to be 3.91 µM with L6, 30.1 µM in the data set with Trypanosoma cruzi, 0.621 µM in data set [3] and 0.516 µM in the data set on Leishmania donovani.

Consider `O=[N+]([O-])c1nccn1CCCNc1ccnc2cc(Cl)ccc12`, for which the selectivity ratio in data set [1] amounted to 18; in data set [2] it was 24. For the same compound, the IC50 amounted to 24.9 µM in the data set on L6, 1.04 µM in the data set on Trypanosoma cruzi, 1.4 µM in data set [3] and 54.4 µM in the data set with Leishmania donovani.

In turn, `Nc1nc(N)nc(Nc2ccc([As]3SCC(CO)S3)cc2)n1` (stereo not drawn) [MELARSOPROL] came in with an IC50 in data set [3] of 0.01 µM.

In the case of `O=[N+]([O-])c1nccn1CCCCNc1nc(-c2ccccc2)nc2ccccc12`, the selectivity ratio was found to be 12 in data set [1], 5 in data set [4] and 9 in data set [2]. In addition, the IC50 with L6 was determined as 32.5 µM; with Trypanosoma cruzi, 3.63 µM; in data set [3], 2.76 µM; with Leishmania donovani, 6.17 µM.
